Measurements from ChEMBL document CHEMBL1130120, “N-arylpiperazinyl-N'-propylamino derivatives of heteroaryl amides as functional uroselective alpha 1-adrenoceptor antagonists” (J Med Chem, 1997).

How the values were obtained:
[1] = biological target: T1, Alpha-1D adrenergic receptor (Rattus norvegicus, UniProt P23944); assay: Antagonistic activity against rat aorta for affinity estimates representative of the Alpha-1D adrenergic receptor; format: functional, tissue-based; settings: read-out: pA2 (converted)
T1 sequence (P23944 whole entry): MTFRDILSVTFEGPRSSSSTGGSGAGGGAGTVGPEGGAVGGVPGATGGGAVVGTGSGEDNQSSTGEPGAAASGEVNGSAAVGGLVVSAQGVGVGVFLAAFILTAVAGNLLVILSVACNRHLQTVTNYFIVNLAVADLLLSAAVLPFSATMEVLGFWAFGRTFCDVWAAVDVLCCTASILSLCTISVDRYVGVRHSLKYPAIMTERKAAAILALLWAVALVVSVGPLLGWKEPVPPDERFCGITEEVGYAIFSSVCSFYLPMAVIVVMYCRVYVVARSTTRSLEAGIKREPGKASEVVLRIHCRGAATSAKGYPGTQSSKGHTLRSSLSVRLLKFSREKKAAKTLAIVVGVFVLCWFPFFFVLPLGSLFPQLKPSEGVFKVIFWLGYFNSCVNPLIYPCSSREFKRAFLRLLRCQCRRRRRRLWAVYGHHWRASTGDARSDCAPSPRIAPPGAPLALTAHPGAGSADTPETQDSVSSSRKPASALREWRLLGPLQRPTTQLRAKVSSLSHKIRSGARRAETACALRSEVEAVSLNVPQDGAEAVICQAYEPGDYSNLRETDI
How it was run: (§1)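 Isolated smooth-muscle tissue with cumulative norepinephrine concentration–effect curves (rat aorta, human lower urinary tract). Affinity obtained by full Schild regression for some antagonists. […] Competitive, reversible interaction at a single subtype assumed.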

[2] = biological target: T2, Alpha-1A adrenergic receptor (Oryctolagus cuniculus, UniProt O02824); assay: Antagonistic activity against alpha 1A/1L receptor was assessed in a rabbit bladder neck functional assay; settings: read-out: pA2 (converted)
T2 sequence (O02824 whole entry): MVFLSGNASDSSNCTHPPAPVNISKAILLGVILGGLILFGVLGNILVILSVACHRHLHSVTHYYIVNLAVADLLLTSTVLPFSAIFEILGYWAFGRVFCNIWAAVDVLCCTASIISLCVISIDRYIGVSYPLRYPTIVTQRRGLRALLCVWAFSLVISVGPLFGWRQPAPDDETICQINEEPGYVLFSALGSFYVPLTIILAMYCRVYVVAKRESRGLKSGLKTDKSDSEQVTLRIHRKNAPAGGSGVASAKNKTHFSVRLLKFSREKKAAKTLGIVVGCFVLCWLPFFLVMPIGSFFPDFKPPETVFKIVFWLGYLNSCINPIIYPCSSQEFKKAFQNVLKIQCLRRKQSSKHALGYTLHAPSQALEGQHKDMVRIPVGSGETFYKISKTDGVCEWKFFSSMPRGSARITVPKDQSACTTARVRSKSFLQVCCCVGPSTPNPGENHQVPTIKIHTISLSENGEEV

[3] = biological target: T3, Alpha-1A adrenergic receptor (Bos taurus, UniProt P18130); assay: In vitro for the displacement of [3H]prazosin binding to bovine Alpha-1A adrenergic receptor
T3 sequence (P18130 whole entry): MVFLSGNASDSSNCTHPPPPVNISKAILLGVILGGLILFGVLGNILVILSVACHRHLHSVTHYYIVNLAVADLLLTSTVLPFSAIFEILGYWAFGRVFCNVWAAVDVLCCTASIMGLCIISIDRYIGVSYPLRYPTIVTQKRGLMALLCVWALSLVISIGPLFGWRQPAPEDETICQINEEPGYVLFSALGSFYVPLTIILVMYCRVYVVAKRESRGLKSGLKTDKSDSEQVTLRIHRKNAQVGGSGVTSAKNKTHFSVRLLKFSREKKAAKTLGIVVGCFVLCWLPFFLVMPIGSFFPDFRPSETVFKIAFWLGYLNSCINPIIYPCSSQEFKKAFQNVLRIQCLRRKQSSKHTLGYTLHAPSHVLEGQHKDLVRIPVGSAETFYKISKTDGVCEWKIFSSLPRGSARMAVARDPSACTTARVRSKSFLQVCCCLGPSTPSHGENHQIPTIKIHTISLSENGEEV

[4] = biological target: T4, Adrenergic receptor alpha-1 (Homo sapiens, UniProt P35348+P25100+P35368); assay: Activity against Alpha-1 adrenergic receptor subtypes of human prostate tissue; format: functional
T4 sequence (P35348 whole entry): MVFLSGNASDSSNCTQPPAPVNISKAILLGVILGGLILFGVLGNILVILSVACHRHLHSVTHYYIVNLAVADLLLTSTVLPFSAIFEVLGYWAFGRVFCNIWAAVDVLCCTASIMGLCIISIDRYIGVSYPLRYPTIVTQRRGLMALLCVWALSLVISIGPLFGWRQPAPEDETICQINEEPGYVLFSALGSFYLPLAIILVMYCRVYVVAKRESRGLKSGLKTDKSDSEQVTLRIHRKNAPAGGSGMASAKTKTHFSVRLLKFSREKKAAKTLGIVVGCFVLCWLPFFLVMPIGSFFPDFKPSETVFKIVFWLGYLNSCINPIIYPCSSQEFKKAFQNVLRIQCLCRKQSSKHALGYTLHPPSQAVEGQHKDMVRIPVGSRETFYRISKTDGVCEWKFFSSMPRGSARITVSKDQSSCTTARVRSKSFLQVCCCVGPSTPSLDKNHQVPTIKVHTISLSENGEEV
T4 sequence (P25100 whole entry): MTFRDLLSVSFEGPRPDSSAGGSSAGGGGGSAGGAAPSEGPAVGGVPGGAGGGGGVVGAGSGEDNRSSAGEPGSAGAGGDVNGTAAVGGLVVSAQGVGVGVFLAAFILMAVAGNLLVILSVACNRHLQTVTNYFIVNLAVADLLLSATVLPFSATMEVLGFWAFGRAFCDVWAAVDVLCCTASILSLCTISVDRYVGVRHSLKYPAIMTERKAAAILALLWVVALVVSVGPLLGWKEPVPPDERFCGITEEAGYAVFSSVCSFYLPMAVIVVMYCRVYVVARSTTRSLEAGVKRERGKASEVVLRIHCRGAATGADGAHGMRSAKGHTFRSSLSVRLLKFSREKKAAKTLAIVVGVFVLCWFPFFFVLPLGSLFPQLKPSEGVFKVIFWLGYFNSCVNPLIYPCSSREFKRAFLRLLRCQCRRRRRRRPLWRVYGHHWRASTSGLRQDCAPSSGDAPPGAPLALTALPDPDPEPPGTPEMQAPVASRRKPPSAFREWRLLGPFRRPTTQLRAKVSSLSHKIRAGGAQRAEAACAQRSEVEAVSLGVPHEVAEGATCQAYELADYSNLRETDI
T4 sequence (P35368 whole entry): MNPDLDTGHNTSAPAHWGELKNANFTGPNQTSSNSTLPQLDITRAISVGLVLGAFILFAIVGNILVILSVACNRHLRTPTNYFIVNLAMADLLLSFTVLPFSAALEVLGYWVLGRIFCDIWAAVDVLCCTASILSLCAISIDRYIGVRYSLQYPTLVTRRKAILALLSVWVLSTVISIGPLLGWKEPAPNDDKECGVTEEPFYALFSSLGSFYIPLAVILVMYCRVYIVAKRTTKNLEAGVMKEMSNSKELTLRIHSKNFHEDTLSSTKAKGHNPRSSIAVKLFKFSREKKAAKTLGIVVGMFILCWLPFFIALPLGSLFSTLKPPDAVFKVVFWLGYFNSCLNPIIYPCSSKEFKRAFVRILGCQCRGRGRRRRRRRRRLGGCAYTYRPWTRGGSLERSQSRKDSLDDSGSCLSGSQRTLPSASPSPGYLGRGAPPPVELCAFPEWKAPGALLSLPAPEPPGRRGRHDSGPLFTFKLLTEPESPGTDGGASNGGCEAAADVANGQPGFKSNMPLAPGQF
How it was run: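 Isolated smooth-muscle tissue with cumulative norepinephrine concentration–effect curves (rat aorta, human lower urinary tract). Affinity obtained by full Schild regression for some antagonists. Competitive, reversible interaction at a single subtype assumed.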

D(2) dopamine receptor = D(2) dopamine receptor (Homo sapiens, UniProt P14416); assay: The compound's binding affinity against Dopamine receptor D2
Sequence of D(2) dopamine receptor (P14416 whole entry): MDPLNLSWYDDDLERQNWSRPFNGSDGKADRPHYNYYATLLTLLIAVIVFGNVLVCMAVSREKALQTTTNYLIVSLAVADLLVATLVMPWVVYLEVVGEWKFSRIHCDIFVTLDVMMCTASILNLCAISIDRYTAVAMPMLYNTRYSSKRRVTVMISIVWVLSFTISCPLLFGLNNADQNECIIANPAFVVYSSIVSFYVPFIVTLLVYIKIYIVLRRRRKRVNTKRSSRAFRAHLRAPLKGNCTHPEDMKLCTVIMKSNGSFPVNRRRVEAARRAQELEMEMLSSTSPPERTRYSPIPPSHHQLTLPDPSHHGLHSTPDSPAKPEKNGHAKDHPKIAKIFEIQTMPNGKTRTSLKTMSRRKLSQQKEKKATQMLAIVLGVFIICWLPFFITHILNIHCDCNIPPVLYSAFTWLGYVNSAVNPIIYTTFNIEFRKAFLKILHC

[5] = biological target: T5, Alpha-2B adrenergic receptor (Rattus norvegicus, UniProt P19328); assay: The compound's binding affinity against Alpha-2B adrenergic receptor from rat kidney homogenate in the presence of phentolamine
T5 sequence (P19328 whole entry): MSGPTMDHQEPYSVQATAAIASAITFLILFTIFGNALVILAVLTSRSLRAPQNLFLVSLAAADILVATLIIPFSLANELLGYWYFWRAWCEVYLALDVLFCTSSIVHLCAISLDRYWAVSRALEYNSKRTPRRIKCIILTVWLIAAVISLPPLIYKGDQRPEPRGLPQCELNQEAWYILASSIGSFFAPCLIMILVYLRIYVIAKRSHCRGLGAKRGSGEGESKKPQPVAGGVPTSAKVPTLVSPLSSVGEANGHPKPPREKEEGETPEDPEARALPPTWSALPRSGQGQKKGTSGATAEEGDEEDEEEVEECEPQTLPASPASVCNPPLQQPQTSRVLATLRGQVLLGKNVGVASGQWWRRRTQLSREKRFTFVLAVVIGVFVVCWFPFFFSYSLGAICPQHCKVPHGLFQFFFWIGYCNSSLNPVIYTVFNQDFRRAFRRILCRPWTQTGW

[6] = biological target: Adrenergic receptor alpha-1 (Homo sapiens) (UniProt P35348+P25100+P35368); assay: The compound was screened in vitro for functional activity against Alpha-1 adrenergic receptor subtypes of human prostate tissue; how it was run: as §1
[7] = biological target: T6, 5-hydroxytryptamine receptor 1A (Mus musculus) (UniProt Q64264); assay: The compound's binding affinity against 5-hydroxytryptamine 1A receptor
T6 sequence (whole entry): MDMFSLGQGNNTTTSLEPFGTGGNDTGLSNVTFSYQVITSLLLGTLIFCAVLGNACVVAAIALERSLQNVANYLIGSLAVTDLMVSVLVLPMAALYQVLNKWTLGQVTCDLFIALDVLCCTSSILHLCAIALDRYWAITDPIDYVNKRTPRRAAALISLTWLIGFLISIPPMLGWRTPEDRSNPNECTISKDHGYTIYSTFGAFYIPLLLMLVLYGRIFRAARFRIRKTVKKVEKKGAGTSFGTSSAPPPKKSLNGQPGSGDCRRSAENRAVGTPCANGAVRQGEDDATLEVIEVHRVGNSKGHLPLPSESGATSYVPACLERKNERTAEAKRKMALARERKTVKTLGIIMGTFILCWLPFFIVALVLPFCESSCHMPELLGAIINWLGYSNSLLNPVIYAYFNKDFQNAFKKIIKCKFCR

[8] = biological target: T3, Alpha-1A adrenergic receptor; assay: The compound was screened in vitro for the displacement of [3H]prazosin binding to bovine Alpha-1A adrenergic receptor

Kb [1]	Kb [2]	Ki [3]	pA2 [4]	Ki (D(2) dopamine receptor)	Ki [5]	pKi (D(2) dopamine receptor)	pA2 [6]	pKi [7]	Ki [8]	Structure (SMILES)
10 nM	1.26 nM	1.58 nM	8.7							COc1ccccc1N1CCN(CCCNc2ncccc2C(=O)NC(C)(C)C)CC1
63.1 nM	1.26 nM			126 nM	79.4 nM					CN(C)C(=O)c1cccnc1NCCCN1CCN(c2ccccc2-c2ccccc2)CC1
316 nM	1.26 nM					6.4	9.3	6.5		COc1cc(F)ccc1N1CCN(CCCNc2c(C(=O)N(C)C)cnc3c2c(C)nn3C)CC1
126 nM	0.501 nM					8.1	9	7.5		Cc1nn(C)c2ncc(C(=O)N(C)C)c(NCCCN3CCN(c4ccccc4OCC(F)(F)F)CC3)c12
63.1 nM	1.58 nM					6.7	8.5	6.7		COc1cc(F)ccc1N1CCN(CCCNc2ncccc2C(=O)N(C)C)CC1
20 nM	1.58 nM					7.4	8.5	7.6	0.794 nM	COc1ccccc1N1CCN(CCCNc2ncccc2C(=O)N(C)C)CC1
